# Only some compounds are listed: those with a hit (about 2.5% of all), similar ones and a draw of the others.
# OX1R antag-1 – OX1R (HCRTR1) antagonists, primary screen, fluorescence, CHO/OX1R cells, Fluo-8 calcium, orexin A; Fluo-8 calcium fluorescence; inhibition, % at 5 µM; actives 0.43% (n = 330,000); AID 434989, 2010;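 active = inhibition above its plate's threshold, mean inhibition of all tested compounds on the plate plus 3 SD, cut at about 37% in these data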
# CHO parental Ca – ATP-evoked calcium signal inhibitors, parental CHO, primary screen, counter-screen for OX1R antagonist project, cell-based, fluorescence, Fluo-8 calcium dye; parental CHO-K1, ATP-induced calcium, Fluo-8 fluorescence; inhibition, % at 5.6 µM; actives 0.63% (n = 330,000);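 active = inhibition above that plate's mean sample inhibition plus 3 SD, cut at about 26% in these data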
#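 Material: Parental CHO cells | Reagent: ATP | Compound dosing: Single nominal dose of 5.6 µM per compound | Detection: Intracellular calcium via Fluo-8 no-wash fluorescent dye | Read-out: % inhibition of ATP-induced calcium mobilization | Benchmarks: Low control ATP plus DMSO, high control DMSO only | Replicates: Singlicate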
# OX1R antag-2 – antagonists of human orexin 1 receptor (OX1R) | actives 1.8% (n = 330,000) | Orexin/Hypocretin receptor type 1 (Homo sapiens), O43613 | inhibition, % at 6.6 µM | OX1R-expressing cells, FRET antagonist read-out; in the data active = inhibition mostly above about 38%, no sharp cut-off; inactive = mostly below about 40%
# TRPN1 ag – zebrafish TRPN1 channel agonists, primary screen, cell-based, HEK293, calcium fluorescence; actives 0.18% (n = 220,000); activation, % at 3 µM; AID 1424, 2008; transient receptor potential cation channel N1 (TRPN1/NompC), Danio rerio; HEK293 zebrafish TRPN1-YFP, Fluo-8 calcium fluorescence; 100% = response to 87 µM carbachol;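 active = activation above its plate's cutoff, the mean activation of test wells on that plate plus 3 SD, cut at about 19% in these data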
#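 System: zebrafish TRPN1-YFP in HEK293 cells / Dosing: 3 µM single point / Timing: dye loading 1 h at 37 °C, then 30 min room temperature / Signal: Fluo-8 calcium fluorescence, excitation 470-495 nm, emission 515-575 nm / Read-out basis: percent activation from peak over basal fluorescence ratio, control-normalized / Control set: high carbachol 87 µM, low DMSO alone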
# TRPML3 agonist – human TRPML3 channel agonists, primary screen, cell-based, HEK293 TRPML3-YFP, Fluo-8 calcium fluorescence, 3 µM; Mucolipin-3 (Homo sapiens), Q8TDD5; 100% = the carbachol control signal; activation, % at 3 µM; actives 0.29% (n = 220,000); AID 1448, 2008;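 active = activation above its plate's cutoff, the mean activation of the plate's test wells plus 3 SD, cut at about 12% in these data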
# Target sequence (Q8TDD5 whole entry, looked up): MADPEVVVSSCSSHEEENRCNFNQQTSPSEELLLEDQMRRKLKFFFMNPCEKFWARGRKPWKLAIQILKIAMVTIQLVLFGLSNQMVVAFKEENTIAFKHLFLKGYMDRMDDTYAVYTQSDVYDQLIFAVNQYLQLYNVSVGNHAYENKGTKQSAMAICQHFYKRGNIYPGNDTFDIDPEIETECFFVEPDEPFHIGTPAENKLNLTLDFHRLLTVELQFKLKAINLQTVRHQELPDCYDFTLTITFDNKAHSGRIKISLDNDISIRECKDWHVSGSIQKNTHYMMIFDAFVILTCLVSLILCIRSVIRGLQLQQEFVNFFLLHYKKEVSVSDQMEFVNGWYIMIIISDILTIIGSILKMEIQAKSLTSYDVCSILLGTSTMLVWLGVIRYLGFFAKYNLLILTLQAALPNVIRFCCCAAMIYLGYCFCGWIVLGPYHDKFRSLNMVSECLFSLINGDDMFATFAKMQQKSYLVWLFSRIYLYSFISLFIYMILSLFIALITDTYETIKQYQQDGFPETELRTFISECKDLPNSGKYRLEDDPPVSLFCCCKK
#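 Test system: TRPML3-YFP stable HEK293 cells. Doses: single point at 3 µM. Incubation: dye loading 1 h 37 °C then 30 min ambient, 125 s read. Signal: Fluo-8 calcium dye fluorescence, ex 470-495, em 515-575 nm. Measure: percent activation from peak-to-basal fluorescence ratio, scaled between DMSO and carbachol.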
# A number is an active result; - = inactive; . = no result shown.
SMILES,OX1R antag-1,CHO parental Ca,OX1R antag-2,TRPN1 ag,TRPML3 agonist
NS(=O)(=O)c1ccc(NC(=O)COc2ccc(C(=O)c3ccc(F)cc3)cc2)cc1,-,33.8,-,-,-
Cc1cc(C)cc(NC(=S)N2CCN(c3ncc(C(F)(F)F)cc3Cl)CC2)c1,-,-,-,-,-
C[C@H]1CN([C@@H](C)CO)C(=O)Cc2cc(NC(=O)C3CC3)ccc2O[C@H]1CN(C)Cc1ccc(C(=O)O)cc1,-,-,-,.,.
Cc1cc(N2C(=O)C3C4CC(c5ccccc5)C(C4)C3C2=O)no1 (stereo not given),-,-,-,-,-
Cc1ccc2nc(N3CCN(S(=O)(=O)c4ccc5c(c4)OCCO5)CC3)c(C#N)cc2c1,-,-,-,-,-
C=CCn1c(=N)c(C(=O)OCC)cc2c(=O)n3cccc(C)c3nc21,-,-,110,-,-
O=C(Nc1ccccc1C(F)(F)F)c1cc(-c2cccc(O)c2)on1,-,51,-,-,-
CCc1ccc(OCCCCN(C)Cc2ccccc2)cc1,-,-,-,.,.
COc1ccc2cc(C#N)c(SCC(=O)N3CC(=O)Nc4ccccc43)nc2c1,-,-,-,-,-
COc1ccc(NC(=O)CSc2nnc3ccc(-c4cccnc4)nn23)cc1,-,-,63,.,.
CC(CNC(=O)Cn1ccc2cc(S(=O)(=O)N3CCCC3)ccc21)c1ccccc1 (stereo not given),-,-,43,.,.
O=C(NCCc1ccccc1)c1ccc2c(c1)S(=O)(=O)c1cc(Cl)ccc1C2=O,-,-,-,.,.
NN1C(=O)/C(=C2/Sc3ccccc3N2CCCS(=O)(=O)O)SC1=S,-,-,37.5,.,.
Cc1c(C(c2ccc(N(C)C)cc2)c2c(C)n(C)n(-c3ccccc3)c2=O)c(=O)n(-c2ccccc2)n1C,-,-,70.7,-,-
Cc1ccc(NC(=O)CSc2nnc3ccc(-c4cccnc4)nn23)cc1,-,-,-,.,.
CCOC(=O)c1c(NC(=O)Nc2ccccc2)sc(C)c1C,-,-,-,-,-
CCn1c(SCC(=O)NCc2ccco2)nc2ccccc2c1=O,-,-,-,-,-
Cc1ccc2[nH]c3c(N4CCc5ccccc5C4)ncnc3c2c1,51.3,64.3,81.6,-,-
CN1CCN(C(=O)C2=C[C@H](c3ccc(C(F)(F)F)cc3)C[C@H](OCc3ccc(CO)cc3)O2)CC1,-,-,-,-,-
O=C(Nc1ccccc1O)c1ccccc1O,-,37,-,-,-
Cc1ccc(/C=C2\SC(N3CCCCC3)=NC2=O)cc1,-,-,-,.,.
CC(=O)NC(c1cc(Cl)c2cccnc2c1O)C(C)C (stereo not given),-,-,-,.,.
O=C(NCc1ccccc1)N1CCN(c2ccc(Cl)c(Cl)c2)CC1,-,42,-,-,-
Brc1ccc2[nH]c3c(N4CCc5ccccc5C4)ncnc3c2c1,43.8,47.1,-,-,-
Cc1ccc(Nc2nc(CSc3nnc(-c4cccnc4)n3-c3ccccc3C)cs2)cc1,-,-,67,-,-
SMILES,OX1R antag-1,CHO parental Ca,OX1R antag-2,TRPN1 ag,TRPML3 agonist
C[n+]1c(/C=C/c2ccc(O)cc2)ccc2ccccc21,-,-,73.2,.,.
CC1(C)CC(=O)C=C(c2ccc3ccccc3c2)C1,-,-,-,.,.
CC(C)N1C(=O)CCC1C(=O)NCc1ccco1 (stereo not given),-,-,-,-,-
O=C(CSc1n[nH]c(=O)n1C1CC1)Nc1cc(Cl)ccc1Oc1ccccc1,-,33,-,-,-
Cc1ccc(Nc2nc(CSc3nnc(-c4ccccc4)n3C)cs2)cc1,-,-,-,-,-
Cc1ccccc1NC(=O)c1cc(S(=O)(=O)N2CCOCC2)ccc1F,-,-,47,-,-
Clc1ccc2[nH]c3c(NCC4CCCO4)ncnc3c2c1 (stereo not given),-,38,124,-,-
C=CC[n+]1c(/C=C2\C=Cc3cc(C)ccc3N2CC)ccc2ccccc21,68.9,56.2,114.0,-,-
COc1ccccc1CNn1c(-c2cccc(C)c2)nc2ccccc2c1=O,-,-,51,-,-
CCCN1CCN(C(=O)c2cc(COc3ccc4ncccc4c3)on2)CC1,-,-,-,-,-
N#CN(Cc1ccccc1)Cc1ccccc1,-,-,-,-,-
NS(=O)(=O)c1ccc(CCNC(=O)CSc2ccc(Cl)cc2)cc1,-,35,-,-,-
O=C(NC(=S)Nc1cccc2cccnc12)c1ccccc1,-,-,-,-,-
CN(C)c1ccc(/C=C/c2cc[n+](C)cc2)cc1,-,-,-,-,-
Cc1ccc(O)c(-c2cc(-c3cccc(Br)c3)n[nH]2)c1,-,54,-,-,-
Cc1ccc(C(=O)NC(=S)NNC(=O)c2ccccc2)cc1,-,-,-,.,.
Cc1ccc(S(=O)(=O)NCCC(=O)OCC(=O)NCCc2ccccc2)cc1C,-,-,-,.,.
CCOC(=O)c1cc2c(=O)n3cccc(C)c3nc2n(CCOC)c1=NC(C)=O,-,-,-,-,-
COc1cc(S(=O)(=O)NCc2ccncc2)ccc1Br,-,31,-,.,.
O=C(/C=C/c1c(Cl)nc2ccccn12)Nc1ccc(F)cc1,-,-,52.6,-,-
Cc1ccc(S(=O)(=O)NC(=O)Nc2c(C)cccc2C)cc1,-,-,-,.,.
Cc1cc(Cl)c(S(=O)(=O)N2CCSCC2)cc1OCC(=O)NC1CCCCC1,-,-,-,-,-
CN(Cc1cccs1)C(=O)c1ccc(S(=O)(=O)NCc2ccco2)cc1,-,-,-,-,-
Nc1nc(Sc2ccc([N+](=O)[O-])cc2[N+](=O)[O-])n[nH]1,-,-,42,-,-

# Screens from PubChem.
